# Active and inactive are the calls of the source. The rule behind the calls is not given here.
# Assays:
# [1] = AUC (0 to 24 hrs) in in vitro pharmacokinetic/pharmacodynamic model at 300 mg for every 8 hrs
# [2] = Cmax in in vitro pharmacokinetic/pharmacodynamic model at 300 mg for every 8 hrs
# Staphylococcus aureus [3] = test: Antimicrobial activity against heteroresistant glycopeptide-intermediate Staphylococcus aureus 1629 by broth microdilution method; assay type: functional
# How it was run: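 MICs determined by broth microdilution at ~5.5 log10 CFU/ml following CLSI guidelines.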
# Staphylococcus aureus [4] = test: microbe, parasite or virus in culture; conditions: 1199
# Staphylococcus aureus [5] = test: Antimicrobial activity against glycopeptide-intermediate Staphylococcus aureus NJ992 by broth microdilution method
# Staphylococcus aureus [6] = test: microbe, parasite or virus in culture; conditions: 494
# Staphylococcus aureus [7] = test: Antibacterial activity against heteroresistant glycopeptide-intermediate Staphylococcus aureus 1629 assessed as decrease in bacterial load in in vitro pharmacokinetic/pharmacodynamic model at 1 g for every 12 hrs administered daily after 96 hrs; assay type: functional, organism-based
# How it was run: (§1)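 250-ml in vitro PK/PD model holding simulated endocardial vegetations, inoculum ~9 log10 CFU/g. Regimens simulated over 96 h: telavancin 10 mg/kg daily (peak 87.5 μg/ml, t½ 8 h) or vancomycin 1 g every 12 h (trough 10 μg/ml, t½ 6 h). Two SEVs per model removed at 0–96 h, homogenized, diluted and plated on TSA at 35°C for 18–24 h. Detection limit 2 log10 CFU/g; models in duplicate.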
# Staphylococcus aureus [8] = test: Antibacterial activity against methicillin-resistant Staphylococcus aureus 494 assessed as decrease in bacterial load in in vitro pharmacokinetic/pharmacodynamic model at 1 g for every 12 hrs administered daily after 96 hrs; assay type: functional, organism-based
# How it was run: as §1
# Staphylococcus aureus [9] = test: Antibacterial activity against glycopeptide-intermediate Staphylococcus aureus NJ992 assessed as decrease in bacterial load in in vitro pharmacokinetic/pharmacodynamic model at 1 g for every 12 hrs administered daily after 96 hrs; assay type: functional, organism-based
# How it was run: as §1
# Staphylococcus aureus [10] = test: Antibacterial activity against methicillin-susceptible Staphylococcus aureus 1199 assessed as bacterial load per gram in in vitro pharmacokinetic/pharmacodynamic model at 10 mg/kg administered daily after 96 hrs; assay type: functional
# How it was run: as §1
# Staphylococcus aureus [11] = test: Antibacterial activity against heteroresistant glycopeptide-intermediate Staphylococcus aureus 1629 assessed as decrease in bacterial load in in vitro pharmacokinetic/pharmacodynamic model at 10 mg/kg administered daily after 64 hrs; assay type: functional, organism-based; parameters: dose 10 mg/kg
# How it was run: as §1
# [12] = AUC (0 to 24 hrs) in in vitro pharmacokinetic/pharmacodynamic model at 10 mg/kg for every 12 hrs; assay type: ADME, organism-based; parameters: time < 24 hr, dose 10 mg/kg; conditions: in the assay text read “every 24 hrs” for “every 12 hrs”
# How it was run: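 Central compartment (250 ml glass in vitro PK/PD model holding simulated endocardial vegetations) sampled via injection port at 1, 4, 8, 24, 32, 48, 72 and 96 h. Drug levels measured by agar-well bioassay with Micrococcus luteus ATCC 9341 (zone sizes after 18–24 h at 35°C). Peak, half-life and AUC derived by trapezoidal method. Models run in duplicate; mean ± SD.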
# Staphylococcus aureus [13] = test: Antibacterial activity against methicillin-susceptible Staphylococcus aureus 1199 assessed as decrease in bacterial load in in vitro pharmacokinetic/pharmacodynamic model at 1 g for every 12 hrs administered daily after 96 hrs; assay type: functional, organism-based
# How it was run: as §1
# Staphylococcus aureus [14] = test: Antibacterial activity against glycopeptide-intermediate Staphylococcus aureus NJ992 assessed as decrease in bacterial load in in vitro pharmacokinetic/pharmacodynamic model at 10 mg/kg administered daily after 62 hrs; assay type: functional, organism-based; parameters: dose 10 mg/kg
# How it was run: as §1
# Staphylococcus aureus [15] = test: Antibacterial activity against glycopeptide-intermediate Staphylococcus aureus NJ992 assessed as bacterial load per gram in in vitro pharmacokinetic/pharmacodynamic model at 10 mg/kg administered daily after 96 hrs; assay type: functional
# Staphylococcus aureus [16] = test: Antibacterial activity against heteroresistant glycopeptide-intermediate Staphylococcus aureus 1629 assessed as bacterial load per gram in in vitro pharmacokinetic/pharmacodynamic model at 10 mg/kg administered daily after 96 hrs; assay type: functional
# How it was run: as §1
# [17] = Cmax in in vitro pharmacokinetic/pharmacodynamic model at 1 g for every 12 hrs; assay type: ADME; parameters: dose 1 g
# How it was run: (§2)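 Drugs given as boluses into the central compartment of a 250-ml glass in vitro PK/PD model over 96 h. Samples taken via the injection port at 1, 4, 8, 24, 32, 48, 72 and 96 h. […] Half-life, peak and AUC derived by the trapezoidal method. Models run in duplicate; mean ± SD.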
# [18] = AUC (0 to 24 hrs) in in vitro pharmacokinetic/pharmacodynamic model at 1 g for every 12 hrs; assay type: ADME; parameters: dose 1 g, time < 24 hr
# How it was run: as §2
# [19] = Half life in in vitro pharmacokinetic/pharmacodynamic model at 1 g for every 12 hrs; assay type: ADME
# How it was run: as §2
# [20] = Cmax in in vitro pharmacokinetic/pharmacodynamic model at 5 mg/kg for every 24 hrs; assay type: ADME, organism-based; parameters: dose 5 mg/kg
# How it was run: as §2
# [21] = AUC (0 to 24 hrs) in in vitro pharmacokinetic/pharmacodynamic model at 5 mg/kg for every 24 hrs; assay type: ADME, organism-based; parameters: time < 24 hr, dose 5 mg/kg
# How it was run: as §2
# [22] = Half life in in vitro pharmacokinetic/pharmacodynamic model at 5 mg/kg for every 24 hrs; assay type: ADME, organism-based; parameters: dose 5 mg/kg
# How it was run: as §2
compound,measurement,setting,value
CO[C@H]1/C=C/O[C@@]2(C)Oc3c(C)c(O)c4c(O)c(c(/C=N/N5CCN(C)CC5)c(O)c4c3C2=O)NC(=O)/C(C)=C\C=C\[C@H](C)[C@H](O)[C@@H](C)[C@@H](O)[C@@H](C)[C@H](OC(C)=O)[C@@H]1C [RIFAMPIN],AUC at 24 h,[1],64.4 µg·h/mL
same,Cmax,[2],4900 ng/mL
same,MIC,Staphylococcus aureus [3],0.004 µg/mL
same,MIC,Staphylococcus aureus [4],0.004 µg/mL
same,MIC,Staphylococcus aureus [5],2050 µg/mL
same,MIC,Staphylococcus aureus [6],0.004 µg/mL
CCCCCCCCCCNCCN[C@@]1(C)C[C@H](O[C@H]2[C@H](Oc3c4cc5cc3Oc3ccc(cc3Cl)[C@@H](O)[C@@H](NC(=O)[C@@H](CC(C)C)NC)C(=O)N[C@@H](CC(N)=O)C(=O)N[C@H]5C(=O)N[C@H]3C(=O)N[C@H](C(=O)N[C@H](C(=O)O)c5cc(O)c(CNCP(=O)(O)O)c(O)c5-c5cc3ccc5O)[C@H](O)c3ccc(c(Cl)c3)O4)O[C@H](CO)[C@@H](O)[C@@H]2O)O[C@@H](C)[C@H]1O [TELAVANCIN],Activity,Staphylococcus aureus [7],inactive
same,Activity,Staphylococcus aureus [8],inactive
same,Activity,Staphylococcus aureus [9],inactive
same,CFU/g,Staphylococcus aureus [10],2.8
same,Activity,Staphylococcus aureus [11],Active
same,AUC at 24 h,[12],969 µg·h/mL
same,MIC,Staphylococcus aureus [3],0.125 µg/mL
same,Activity,Staphylococcus aureus [13],inactive
same,MIC,Staphylococcus aureus [4],0.25 µg/mL
same,MIC,Staphylococcus aureus [5],0.5 µg/mL
same,Activity,Staphylococcus aureus [14],Active
same,CFU/g,Staphylococcus aureus [15],4.1 log10 CFU/g
same,CFU/g,Staphylococcus aureus [16],4.2 log10 CFU/g
same,MIC,Staphylococcus aureus [6],0.125 µg/mL
CN[C@H](CC(C)C)C(=O)N[C@H]1C(=O)N[C@@H](CC(N)=O)C(=O)N[C@H]2C(=O)N[C@H]3C(=O)N[C@H](C(=O)N[C@H](C(=O)O)c4cc(O)cc(O)c4-c4cc3ccc4O)[C@H](O)c3ccc(c(Cl)c3)Oc3cc2cc(c3O[C@@H]2O[C@H](CO)[C@@H](O)[C@H](O)[C@H]2O[C@H]2C[C@](C)(N)[C@H](O)[C@H](C)O2)Oc2ccc(cc2Cl)[C@H]1O [VANCOMYCIN],Cmax,[17],37000 ng/mL
same,AUC at 24 h,[18],391 µg·h/mL
same,MIC,Staphylococcus aureus [5],8 µg/mL
same,half-life,[19],6.2 h
GENTAMICIN [listing 1 of 2 here],Cmax,[20],15800 ng/mL
same,AUC,[21],63.1 µg·h/mL
same,t1/2,[22],3.4 h
GENTAMICIN [listing 2 of 2 here],MIC,Staphylococcus aureus [3],0.25 µg/mL

# Reference: ChEMBL document CHEMBL1649505, “Activity of telavancin against Staphylococcus aureus strains with various vancomycin susceptibilities in an in vitro pharmacokinetic/pharmacodynamic model with simulated endocardial vegetations” (Antimicrob Agents Chemother, 2009)
